This is a sample that favours compounds with a hit; in the whole collection about 0.6% have one here.
TNAP inh hiacc: inhibitors of human TNAP at high phosphate acceptor concentration; hit rate 0.03% among 200,000; purified TNAP, CDP-star luminescence, 1 M DEA; inhibition, % at 20 µM;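 active = over 50% inhibition of tissue-nonspecific alkaline phosphatase at 20 µM in the single-dose screen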;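 note: plate controls were DMSO wells for no effect and EDTA-quenched wells as full inhibition for full effect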
PMI act: increases human mannose-6-phosphate isomerase activity | P34949 | purified human PMI, coupled resazurin fluorescence, 20 min; active compounds read high; 1 = vehicle control, 0 substrate-free wells | activation factor at 20 µM | hit rate 0.005% among 190,000 | AID 1214;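 active = activation factor of 2 or more at 20 µM, relative to plate controls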
Target sequence (P34949 whole entry, looked up): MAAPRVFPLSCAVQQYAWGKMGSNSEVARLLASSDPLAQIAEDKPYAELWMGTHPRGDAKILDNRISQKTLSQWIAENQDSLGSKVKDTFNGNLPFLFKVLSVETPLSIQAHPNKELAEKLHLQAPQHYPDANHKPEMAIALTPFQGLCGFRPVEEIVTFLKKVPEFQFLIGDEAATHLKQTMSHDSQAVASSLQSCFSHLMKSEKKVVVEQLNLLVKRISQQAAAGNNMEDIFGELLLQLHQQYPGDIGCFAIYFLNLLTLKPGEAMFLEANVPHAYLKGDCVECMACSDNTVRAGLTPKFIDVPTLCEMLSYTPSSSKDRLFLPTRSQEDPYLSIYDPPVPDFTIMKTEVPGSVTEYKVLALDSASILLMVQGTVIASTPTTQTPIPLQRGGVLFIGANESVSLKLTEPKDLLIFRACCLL
TNAP act hi DEA: increases human TNAP activity under high phosphate acceptor concentration; P05186; purified TNAP, CDP-star luminescence, 1 M DEA, 30 min; active compounds read high; 0 = EDTA background, 1 = DMSO-only activity; activation factor at 20 µM; 200,000 tested, under 10 active;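 active = activation factor at least 2 at 20 µM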
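Test system – human TNAP · Doses – 20 µM single point · Incubation – 30 min, room temperature · Signal – luminescent substrate turnover signal · Read-out basis – activation factor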
PMI act hi M6P: PMI (human) activation, high substrate | AID 1216 | coupled PMI enzyme assay, resazurin fluorescence, 20 min; active compounds read high; 1 = untreated enzyme, 0 = substrate-free blank | activation factor at 20 µM | P34949 | hit rate 0.34% among 190,000;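 active = activation factor of 2 or more at 20 µM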
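Material: human phosphomannose isomerase with PGI, G6PDH, diaphorase coupling enzymes / Reagent: Man-6-P substrate 1.0 mM / Dosing: single compound dose of 20 µM, 1% DMSO final / Incubation: enzyme reaction with compound 20 min at room temperature / Signal: resorufin fluorescence (Ex 544/Em 590 nm) from resazurin via diaphorase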
TNAP inh no acc: inhibitors of human TNAP without phosphate acceptor; P05186; purified TNAP, CDP-star luminescence, 30 min; inhibition, % at 20 µM; hit rate 0.26% among 200,000;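 active = tissue-nonspecific alkaline phosphatase inhibition above about 50% at 20 µM in the single-dose screen, limit read from the data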;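 note: 0% = DMSO negative control and 100% = EDTA positive control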
An asterisk follows results filed as active; · = no result given.

SMILES | TNAP inh hiacc | PMI act | TNAP act hi DEA | PMI act hi M6P | TNAP inh no acc
CC/C(=C/c1sc2ccc(C)cc2[n+]1CCO)SC | -8 | 1.8 | 1.1 | 2.5* | -262
CCOC(=O)c1c(C)c(C(=O)O)n(C)c1C | -7 | 1 | 1.1 | 0.9 | -15
Cc1ccc(N/N=C(\C#N)C(N)=S)c(C)c1 | 4 | 1.8 | 1 | 3* | 33
O=C(Sc1nnnn1C1CCCCC1)c1cccs1 | -9 | 1.6 | 1.1 | 2.2* | -9
FC(F)(F)c1cnc2c(-c3ccccc3)n[nH]c2c1 | 4 | 1.1 | 1 | 1 | 81*
CC(=O)Nc1n[nH]c(-c2ccc(C)cc2)c1C | -6 | 0.9 | 1.1 | 1 | 85*
O=C(CN1CCN(CCN2C(=O)c3cccc4cccc(c34)C2=O)CC1)c1ccc(Cl)cc1 | 4 | 1.7 | 1 | 2.6* | 13
COc1cccc(NC(=O)Cc2ccccc2)c1 | -9 | 0.9 | 1.1 | 1 | -12
COc1ccc(C(=O)Nc2n[nH]c(-c3ccncc3)n2)cc1 | 2 | 1.1 | 1 | 1.1 | 92*
CCCCC(=O)Nc1ccc(Br)cc1C(=O)O | -3 | 1.1 | 1 | 1.3 | -12
Cc1ccc(NC(=S)N2CCC(N(C)CC3CCCO3)CC2)cc1 (stereo unspecified) | -4 | 1 | 1 | 1 | -10
C/C(=N\Nc1cccc(Cl)c1)c1ccncc1 | -1 | 1.8 | 1 | 2.3* | -4
CCC1(c2ccccc2)NC(=S)N(c2ccc(C)c(C)c2)N1 (stereo unspecified) | -5 | 1.3 | 1 | 1.7 | -3
C/C(=N\Nc1ccc(F)cc1)c1ccncc1 | 2 | 1.6 | 1 | 2.5* | -8
Cc1cc(C)cc(C(=O)NN2CCN(C)CC2)c1 | 2 | 1.1 | 1 | 1.1 | -7
COc1ccc(OC)c(S(=O)(=O)Nc2ccc(F)cc2)c1 | -1 | 0.9 | 1 | 0.9 | -6
CCO/C=C1/C(=O)N(C(C)=O)c2ccccc21 | -2 | 1.7 | 1 | 2.6* | -6
C=C(C)CSc1nc2ncccc2[nH]1 | -5 | 1 | 1 | 1 | 66*
O=C(N/N=C/c1c[nH]c2ccccc12)c1cc(-c2ccccc2)n[nH]1 | 16 | 1 | 0.8 | 1 | 87*
CN(C)c1nnnn1-c1ccc(Oc2ncc(C(F)(F)F)cc2Cl)cc1 | -4 | 1.1 | 1 | 1 | -8
COc1ccc(-n2c(O)c(/C=N/NS(=O)(=O)c3cccc([N+](=O)[O-])c3)c3ccccc3c2=O)cc1OC | 0 | 1.5 | 1 | 2.1* | -60
COc1ccccc1C(=O)N1CCN(Cc2cn[nH]c2-c2ccc(F)cc2F)CC1 | 4 | 1 | 1 | 1 | 86*
Cc1sc2ncnc(OCC(=O)N3CC(=O)Nc4ccccc43)c2c1C | -1 | 1.2 | 1 | 1.1 | -5
Cc1ccc(CN2CCN(/N=C/c3ccc(Cl)c([N+](=O)[O-])c3)CC2)cc1 | 4 | 0.9 | 1 | 0.8 | 1
CC(C)Cn1c(N)c(C(=O)COC(=O)c2ccc([N+](=O)[O-])o2)c(=O)n(C)c1=O | -3 | 0.9 | 1 | 0.8 | -9
SMILES | TNAP inh hiacc | PMI act | TNAP act hi DEA | PMI act hi M6P | TNAP inh no acc
Cc1ccc(C)c(NNC(N)=S)c1 | -3 | 1.7 | 1 | 1.9 | 3
COc1ccc(-c2[nH]ncc2CN2CCCCCCC2)c(OC)c1 | -9 | 0.9 | 1.1 | 1 | -2
Cc1ccc2c(C)cc(=S)[nH]c2c1 | -7 | 1.8 | 1.1 | 2.8* | -4
O=[N+]([O-])c1cccc(/C=N/NS(=O)(=O)c2ccccc2)c1 | -2 | 1.5 | 1 | 1.1 | -8
O=C(O)c1ccc(N/N=C/c2cccc(F)c2)cc1 | -6 | 1.9 | 1.1 | 2.9* | 11
Cc1cc(C)cc(Oc2ccc(NC(=O)C3CC=CCC3C(=O)O)cc2)c1 (stereo unspecified) | 0 | 1.1 | 1 | 1 | -9
Cc1cc(=S)[nH]c2ccccc12 | -2 | 1.2 | 1 | 2.1* | -7
Cc1cc(C)c(S(=O)(=O)Nc2ccc(O)c(Sc3ncn[nH]3)c2)c(C)c1 | 1 | 0.9 | 1 | 0.9 | 72*
CC(=O)c1ccc(N2C(=O)C3C(C2=O)C(C(=O)c2ccc(Cl)cc2)N2CCCC32)cc1 (stereo unspecified) | -4 | 1.6 | 1 | 2* | -2
CC1(CCc2ccccc2)NC(=S)N(c2ccc(Cl)cc2)N1 (stereo unspecified) | 3 | 1.7 | 1 | 2.7* | -31
COc1ccc(-c2cc(N3C(=O)Nc4ccccc4N3O)n[nH]2)cc1 | 2 | 0.8 | 1 | 0.8 | 75*
CCCC(=O)Nc1ccccc1NC(=O)c1ccc(OC(C)=O)cc1 | -9 | 1 | 1.1 | 1.1 | -10
COc1ccc(C2c3c(oc4ccccc4c3=O)C(=O)N2Cc2ccncc2)cc1 (stereo unspecified) | -2 | 1.2 | 1 | 1 | 3
Cc1ccc2[nH]c(=S)cc(C)c2c1 | 1 | 0.9 | 1 | 1.4 | -8
COc1ccc(-n2nc3c(N)n[nH]c3cc2=O)cc1 | 2 | 1.6 | 1 | 2* | -2
COc1ccc(-c2csc(NC(=O)CSc3ncn[nH]3)n2)cc1OC | -1 | 1 | 1 | 0.9 | -6
CC(C)Nc1nnc(SC(C)C(=O)NCc2ccc3c(c2)OCO3)s1 (stereo unspecified) | -8 | 0.9 | 1.1 | 0.9 | -12
O=C(c1ccc(Cl)cc1)C1C2C(=O)N(c3ccccc3)C(=O)C2C2CCCN21 (stereo unspecified) | -2 | 1.6 | 1 | 2* | 5
CC(C)N1C(=O)CCN(C=O)c2ccccc21 | 1 | 1 | 1 | 1 | -10
CCN(CC)C(=O)CSc1nc2ncccc2[nH]1 | -4 | 1 | 1 | 1 | 49
CN1C(=O)c2oc3ccccc3c(=O)c2C1c1ccncc1 (stereo unspecified) | 0 | 1.6 | 1 | 2.3* | -4
Cc1ccc(-n2[nH]c(C)c(/C=N/Nc3ccc([N+](=O)[O-])cc3[N+](=O)[O-])c2=O)cc1 | 51* | 0.9 | 0.5 | 1.1 | 35
COc1cccc(-c2cn3nc(C)c(C)nc3n2)c1 | -4 | 1.6 | 1 | 2.1* | 14
CCN(CC(=O)NCc1ccc(F)cc1)C(=O)/C=C/c1ccco1 | -3 | 1.1 | 1 | 1.1 | -10
CC(=O)/C(=N\Nc1ccc(Cl)cc1)Sc1nnc(-c2ccccc2)n1-c1ccccc1 | -1 | 1.4 | 1 | 2* | 9
COc1cc(-c2cc(N3C(=O)Nc4ccccc4N3O)n[nH]2)cc(OC)c1OC | 0 | 1 | 1 | 1.1 | -20
O=C1[C@H]2[C@H](ON3CCCC[C@H]23)C(=O)N1c1ccc(Cl)cc1 | 1 | 1 | 1 | 1 | 0
CCOc1ccc(S(=O)(=O)NN2Cc3ccccc3C2=N)cc1 | -3 | 1.3 | 1 | 1.2 | -2
O=C(Cc1ccccc1)Nc1cccc(N2C(=O)C=CC2=O)c1 | -3 | 1.5 | 1 | 2.1* | -16
